From ChEMBL document CHEMBL4665734, “Optimization of globomycin analogs as novel gram-negative antibiotics” (Bioorg Med Chem Lett, 2020)
In brackets after ≈: the same amount, converted by molar mass. Starred links: 1 amine or outer side, 2 acyl side, 3 side chain; linkers in the order of their positions; H or OH if unused. Non-standard residues stand in square brackets, D forms with d. Residues, ends and D or L forms follow the SMILES beside them. Groups on a side chain read outwards from the residue. *: point of attachment. X1 = CCCCCC[C@@H](OC[C@@H](C)N[*:1])[C@@H](C)C(=O)[*:2]; X16 = CCCC[C@@H](C(=O)[*:2])N(CCCC)CCN[*:1]; Gly(cHept) = N[C@H](C(=O)O)C1CCCCCC1; aThr = C[C@H](O)[C@H](N)C(=O)O; NMeL = CN[C@@H](CC(C)C)C(=O)O; Chg = N[C@H](C(=O)O)C1CCCCC1; NMeNva = CCC[C@H](NC)C(=O)O; X13 = N[C@H]1C[C@H](N*)C1; X14 = NCCN1CC[C@H](*)C1; Dap = NC[C@H](N)C(=O)O; CO = O=C([*:1])[*:2]; X15 = O=C(O)CCCNCCC*; X11 = NCCCC*

How the values were obtained:
Escherichia coli = assay: Inhibition of LspA in Escherichia coli CFT073imp4213 harboring outer membrane-permeable mutant assessed as inhibition of bacterial growth
Summary of the method: (§1)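 Read-out is the minimum inhibitory concentration, reported in µM.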

[1] = Growth inhibition of Staphylococcus aureus USA300
Escherichia coli CFT073 = assay: Inhibition of LspA in wild type Escherichia coli CFT073 assessed as inhibition of bacterial growth; summary of the method: as §1
[2] = Lipophilicity, logD of the compound at pH 7.4; conditions: buffer

| SMILES | MIC (Escherichia coli) | MIC [1] | MIC (Escherichia coli CFT073) | logD ([2]; pH 7.4, logD) | logD ([2]; pH 7.4) |
| --- | --- | --- | --- | --- | --- |
| CCCCCC[C@H]1OC[C@@H](C)NC(=O)[C@H](COCCCCN)NC(=O)[C@H](CN)NC(=O)[C@H](C2CCCCC2)NC(=O)[C@H](CC(C)C)N(C)C(=O)[C@@H]1C (cyclo([Chg][Dap]S(X11)[X1][NMeL])) | 0.18 µM (≈ 0.133 µg/mL) | 56 µM (≈ 41.3 µg/mL) | 7 µM (≈ 5.17 µg/mL) | 1.7 | – |
| CCCCCCCCCC[C@H]1OC(=O)CNC(=O)[C@H]([C@H](C)O)NC(=O)[C@H](CO)NC(=O)[C@H]([C@H](C)CC)NC(=O)[C@H](CC(C)C)N(C)C(=O)[C@@H]1C | 0.016 µM (≈ 0.0114 µg/mL) | 25 µM (≈ 17.8 µg/mL) | 5.4 µM (≈ 3.84 µg/mL) | – | – |
| CCCCCCCCCC[C@H]1OC(=O)CNC(=O)[C@H]([C@H](C)O)NC(=O)[C@H](Cc2c[nH]cn2)NC(=O)[C@H]([C@@H](C)CC)NC(=O)[C@H](CC(C)C)N(C)C(=O)[C@@H]1C | 6.3 µM (≈ 4.8 µg/mL) | 25 µM (≈ 19.1 µg/mL) | 100 µM (≈ 76.2 µg/mL) | – | – |
| CC[C@@H](C)[C@@H]1NC(=O)[C@H](CC(C)C)N(C)C(=O)[C@H](C)[C@@H](CCCCCC(F)(F)F)OC(=O)CNC(=O)[C@H]([C@H](C)O)NC(=O)[C@H](CN)NC1=O | 0.39 µM (≈ 0.276 µg/mL) | > 100 µM | 25 µM (≈ 17.7 µg/mL) | 2 | – |
| CCCCCCCCCC[C@H]1OC(=O)CNC(=O)[C@H]([C@H](C)O)NC(=O)[C@H](CNC(=N)N)NC(=O)[C@H]([C@@H](C)CC)NC(=O)[C@H](CC(C)C)N(C)C(=O)[C@@H]1C | 1.6 µM (≈ 1.2 µg/mL) | 13 µM (≈ 9.79 µg/mL) | 50 µM (≈ 37.6 µg/mL) | – | – |
| CCC[C@H]1C(=O)N[C@@H](C2CCCCCC2)C(=O)N[C@@H](CN)C(=O)N[C@@H]([C@H](C)O)C(=O)NCC(=O)O[C@H](CC2CC3CCC2C3)[C@@H](C)C(=O)N1C (stereo in doubt; 27) [listing 1 of 2 here] | 0.009 µM (≈ 0.00634 µg/mL) | – | 0.78 µM (≈ 0.55 µg/mL) | – | – |
| CCCCCC[C@H]1OC(=O)CNC(=O)[C@H]([C@H](C)O)NC(=O)[C@H](CN)NC(=O)[C@H]([C@@H](C)O)NC(=O)[C@H](CC(C)C)N(C)C(=O)[C@@H]1C | 50 µM (≈ 32.1 µg/mL) | > 100 µM | > 100 µM | – | – |
| CCCC(C)(C)CC[C@H]1OC(=O)CNC(=O)[C@H]([C@H](C)O)NC(=O)[C@H](CN)NC(=O)[C@H]([C@H](C)CC)NC(=O)[C@H](CC(C)C)N(C)C(=O)[C@@H]1C | 0.034 µM (≈ 0.0232 µg/mL) | 100 µM (≈ 68.3 µg/mL) | 3.1 µM (≈ 2.12 µg/mL) | 3.2 | – |
| CCCCCC[C@H]1OC(=O)CNC(=O)[C@H]([C@H](C)O)NC(=O)[C@H](CN)NC(=O)[C@H](C2CCCCC2)NC(=O)[C@H](CCC)N(C)C(=O)[C@@H]1C | 0.049 µM (≈ 0.0327 µg/mL) | > 100 µM | 3.5 µM (≈ 2.33 µg/mL) | – | – |
| CCC[C@H]1C(=O)N[C@@H](C2CCCCCC2)C(=O)N[C@@H](CN)C(=O)N[C@@H]([C@H](C)O)C(=O)NCC(=O)O[C@H](CC2CC3CCC2C3)[C@@H](C)C(=O)N1C (stereo in doubt; 26) [listing 1 of 2 here] | – | 100 µM (≈ 70.5 µg/mL) | – | 2.8 | – |
| CCCCCCCCCC[C@H]1OC(=O)CNC(=O)[C@H]([C@H](C)O)NC(=O)[C@H](C)NC(=O)[C@H]([C@@H](C)CC)NC(=O)[C@H](CC(C)C)N(C)C(=O)[C@@H]1C | 25 µM (≈ 17.4 µg/mL) | 25 µM (≈ 17.4 µg/mL) | 100 µM (≈ 69.6 µg/mL) | – | – |
| CCCCCC[C@H]1OC(=O)CNC(=O)[C@H]([C@H](C)O)NC(=O)[C@H](CN)NC(=O)[C@H](C2CCCCCC2)NC(=O)[C@H](CC(C)C)N(C)C(=O)[C@@H]1C | 0.014 µM (≈ 0.00973 µg/mL) | 50 µM (≈ 34.7 µg/mL) | 1.1 µM (≈ 0.764 µg/mL) | 3.4 | – |
| CCCCCCCCCC[C@H]1OC(=O)CNC(=O)[C@H]([C@H](C)O)NC(=O)[C@H](CN)NC(=O)[C@H]([C@H](C)CC)NC(=O)[C@H](CC(C)C)N(C)C(=O)[C@@H]1C | 0.011 µM (≈ 0.00782 µg/mL) | 15 µM (≈ 10.7 µg/mL) | 2.1 µM (≈ 1.49 µg/mL) | 4.6 | – |
| CCCCCC[C@H]1OC[C@@H](C)NC(=O)[C@H](COc2ccc(CCN)cc2)NC(=O)[C@H](CN)NC(=O)[C@H](C2CCCCC2)NC(=O)[C@H](CCC)N(C)C(=O)[C@@H]1C | 0.048 µM (≈ 0.0371 µg/mL) | 25 µM (≈ 19.3 µg/mL) | 1.6 µM (≈ 1.24 µg/mL) | 2.4 | – |
| CCCCCCCCCC[C@H]1OC(=O)CNC(=O)[C@H]([C@H](C)O)NC(=O)[C@H](CCN)NC(=O)[C@H]([C@@H](C)CC)NC(=O)[C@H](CC(C)C)N(C)C(=O)[C@@H]1C | 0.39 µM (≈ 0.283 µg/mL) | 13 µM (≈ 9.42 µg/mL) | 25 µM (≈ 18.1 µg/mL) | – | – |
| CCCCCC[C@H]1OC[C@@H](C)NC(=O)[C@H](CO[C@H]2CCN(CCN)C2)NC(=O)[C@H](CN)NC(=O)[C@H](C2CCCCCC2)NC(=O)[C@H](CCC)N(C)C(=O)[C@@H]1C (cyclo([Dap]S(X14)[X1][NMeNva][Gly(cHept)])) | 0.2 µM (≈ 0.156 µg/mL) | 100 µM (≈ 77.9 µg/mL) | 6.3 µM (≈ 4.91 µg/mL) | 1.6 | – |

| SMILES | MIC (Escherichia coli) | MIC [1] | MIC (Escherichia coli CFT073) | logD ([2]; pH 7.4, logD) | logD ([2]; pH 7.4) |
| --- | --- | --- | --- | --- | --- |
| CCCCCC[C@H]1OC[C@@H](C)NC(=O)[C@H](CNC(=O)N[C@H]2C[C@H](N)C2)NC(=O)[C@H](CN)NC(=O)[C@H](C2CCCCCC2)NC(=O)[C@H](CCC)N(C)C(=O)[C@@H]1C (cyclo([Dap][Dap]([CO-X13])[X1][NMeNva][Gly(cHept)])) | 0.39 µM (≈ 0.303 µg/mL) | 71 µM (≈ 55.2 µg/mL) | 12 µM (≈ 9.34 µg/mL) | 1.5 | – |
| CCC[C@H]1C(=O)N[C@@H](C2CCCCCC2)C(=O)N[C@@H](CN)C(=O)N[C@@H]([C@H](C)O)C(=O)NCC(=O)O[C@H](CC2CC3CCC2C3)[C@@H](C)C(=O)N1C (stereo in doubt; 26) [listing 2 of 2 here] | 0.041 µM (≈ 0.0289 µg/mL) | – | 0.97 µM (≈ 0.684 µg/mL) | – | – |
| CCCCCC[C@H]1OC(=O)CNC(=O)[C@H]([C@H](C)O)NC(=O)[C@H](CN)NC(=O)[C@H](c2ccccc2)NC(=O)[C@H](CC(C)C)N(C)C(=O)[C@@H]1C | 1.6 µM (≈ 1.08 µg/mL) | > 100 µM | 71 µM (≈ 47.9 µg/mL) | – | – |
| CCCC[C@H]1C(=O)N(C)[C@@H](CC(C)C)C(=O)N[C@@H](C2CCCCC2)C(=O)N[C@@H](CN)C(=O)N[C@@H]([C@H](C)O)C(=O)NCCN1CCCC (cyclo([Chg][Dap][aThr][X16][NMeL])) | 0.1 µM (≈ 0.0666 µg/mL) | 100 µM (≈ 66.6 µg/mL) | 6.3 µM (≈ 4.2 µg/mL) | – | – |
| CCCCCCCCCC[C@H]1OC(=O)CNC(=O)[C@H]([C@H](C)O)NC(=O)[C@H](CO)NC(=O)[C@H]([C@@H](C)CC)NC(=O)[C@H](CC(C)C)N(C)C(=O)[C@@H]1C | 0.016 µM (≈ 0.0114 µg/mL) | 25 µM (≈ 17.8 µg/mL) | 9.4 µM (≈ 6.69 µg/mL) | – | – |
| CCCCCC[C@H]1OC[C@@H](C)NC(=O)[C@H](COCCCNCCCC(=O)O)NC(=O)[C@H](CN)NC(=O)[C@H](C2CCCCCC2)NC(=O)[C@H](CCC)N(C)C(=O)[C@@H]1C (cyclo([Dap]S(X15)[X1][NMeNva][Gly(cHept)])) | 0.78 µM (≈ 0.632 µg/mL) | > 100 µM | 100 µM (≈ 81 µg/mL) | – | – |
| CCCCCCCCCC[C@H]1OC(=O)CNC(=O)[C@H]([C@H](C)O)NC(=O)[C@H](CN)NC(=O)[C@H]([C@@H](C)CC)NC(=O)[C@H](CC(C)C)N(C)C(=O)[C@@H]1C | 0.03 µM (≈ 0.0213 µg/mL) | 13 µM (≈ 9.24 µg/mL) | 2.2 µM (≈ 1.56 µg/mL) | – | – |
| CCCCCC[C@H]1OC(=O)CNC(=O)[C@H]([C@H](C)O)NC(=O)[C@H](CN)NC(=O)[C@H](CC(C)C)NC(=O)[C@H](CC(C)C)N(C)C(=O)[C@@H]1C | 0.4 µM (≈ 0.262 µg/mL) | > 100 µM | 25 µM (≈ 16.4 µg/mL) | – | – |
| CCCCCC[C@H]1OC(=O)CNC(=O)[C@H]([C@H](C)O)NC(=O)[C@H](CN)NC(=O)[C@H](Cc2ccccc2)NC(=O)[C@H](CC(C)C)N(C)C(=O)[C@@H]1C | 0.8 µM (≈ 0.551 µg/mL) | > 100 µM | 50 µM (≈ 34.4 µg/mL) | – | – |
| CCCCCC[C@H]1OC(=O)CNC(=O)[C@H]([C@H](C)O)NC(=O)[C@H](CN)NC(=O)[C@H](C2CCCCC2)NC(=O)[C@H](CC(C)C)N(C)C(=O)[C@@H]1C | 0.059 µM (≈ 0.0402 µg/mL) | > 100 µM | 3.1 µM (≈ 2.11 µg/mL) | – | – |
| CCCCCC[C@H]1OC(=O)CNC(=O)[C@H]([C@H](C)O)NC(=O)[C@H](CN)NC(=O)[C@H]([C@@H](C)OC)NC(=O)[C@H](CC(C)C)N(C)C(=O)[C@@H]1C | 7.7 µM (≈ 5.06 µg/mL) | > 100 µM | > 100 µM | – | – |
| CCCCCC[C@H]1OC(=O)CNC(=O)[C@H]([C@H](C)O)NC(=O)[C@H](CN)NC(=O)[C@H]([C@H](C)CC)NC(=O)[C@H](CC(C)C)N(C)C(=O)[C@@H]1C | 0.053 µM (≈ 0.0347 µg/mL) | > 100 µM | 8.6 µM (≈ 5.63 µg/mL) | – | – |
| CCC[C@H]1C(=O)N[C@@H](C2CCCCCC2)C(=O)N[C@@H](CN)C(=O)N[C@@H]([C@H](C)O)C(=O)NCC(=O)O[C@H](CC2CC3CCC2C3)[C@@H](C)C(=O)N1C (stereo in doubt; 27) [listing 2 of 2 here] | – | – | – | – | 2.9 |
| CCCCCC[C@H]1OC(=O)CNC(=O)[C@H]([C@H](C)O)NC(=O)[C@H](CN)NC(=O)[C@H](CCC(N)=O)NC(=O)[C@H](CC(C)C)N(C)C(=O)[C@@H]1C | > 100 µM | > 100 µM | > 100 µM | – | – |
| CCCCCC[C@H]1OC(=O)CNC(=O)[C@H]([C@H](C)O)NC(=O)[C@H](CN)NC(=O)[C@H](C2CCCCC2)NC(=O)[C@H](CC)N(C)C(=O)[C@@H]1C | 0.14 µM (≈ 0.0914 µg/mL) | > 100 µM | 8.8 µM (≈ 5.74 µg/mL) | – | – |
